Test results from ChEMBL document CHEMBL1126625, “7-Azetidinylquinolones as antibacterial agents. Synthesis and structure-activity relationships” (J Med Chem, 1993).
In brackets after ≈: the same amount, converted by molar mass.

How the values were obtained:
Staphylococcus aureus [1] = test: Minimum inhibitory concentration (MIC) preventing growth of […]; type: functional
Escherichia coli [2] = test: Minimum inhibitory concentration (MIC)preventing growth of Escherichia coli; type: functional
Enterococcus faecalis = test: Minimum inhibitory concentration (MIC) preventing growth of Streptococcus faecalis ATCC 10541; type: functional
Pseudomonas aeruginosa [3] = test: Minimum inhibitory concentration (MIC)preventing growth of Pseudomonas aeruginosa; type: functional
Staphylococcus aureus [4] = test: Efficacy on systemic infections after oral administration in mice was determined against […] HS-93; type: functional
Method in brief: (§1)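 Mouse protection test using 4 groups of 10 mice. Mice were infected intraperitoneally with a bacterial suspension slightly above LD100. A single oral dose was given immediately after infection, with four doses, one per group, chosen from in vitro activity. Survival was scored after one week, and ED50 (total mg/kg protecting 50% of mice) was interpolated from group survival rates.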

Bacillus cereus = test: Minimum inhibitory concentration (MIC) preventing growth of Bacillus cereus; type: functional
Morganella morganii = test: Minimum inhibitory concentration (MIC) preventing growth of Morganella morganii; type: functional
Mus musculus [5] = test: Blood level after oral administration in mice (50 mg/kg) was determined (area under the concentration-time curve recorded at 0.5, 1, 2, and 4 hour after dosing); type: ADME, organism-based; set-up: dose 50 mg/kg, time < 4 hr, route oral; conditions: in vivo
Method in brief: (§2)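 Single oral dose of 50 mg/kg to mice. Blood taken from groups of six mice at 0.5, 1, 2 and 4 h after dosing. Serum levels measured by disk agar diffusion bioassay with Bacillus subtilis ATCC 6633 on Seed Agar, plates incubated 18 h at 37 °C, giving total activity in serum. AUC 0-4 h expressed as μg/mL […].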

Proteus vulgaris = test: Minimum inhibitory concentration (MIC) preventing growth of Proteus vulgaris; type: functional
Pseudomonas aeruginosa [6] = test: Efficacy on systemic infections after oral administration in mice was determined against Pseudomonas aeruginosa HS-116; type: functional; method in brief: as §1
Bacillus subtilis = test: Minimum inhibitory concentration (MIC) preventing growth of Bacillus subtilis; type: functional
Escherichia coli [7] = test: Efficacy on systemic infections after oral administration in mice was determined against Escherichia coli HM-42; type: functional; method in brief: as §1
Klebsiella pneumoniae = test: Minimum inhibitory concentration (MIC)preventing growth of Klebsiella pneumoniae; type: functional
[8] = test system: Staphylococcus epidermidis; test: Minimum inhibitory concentration (MIC) preventing growth of Staphylococcus epidermidis; type: functional
Enterobacter cloacae = test: Minimum inhibitory concentration (MIC)preventing growth of Enterobacter cloacae; type: functional
Mus musculus [9] = test: Blood level after oral administration in mice (50 mg/kg) was determined by bioassay procedure and represent total activity present in the serum; type: ADME, organism-based; conditions: in vivo; method in brief: as §2

Row | Structure (SMILES) | MIC (Staphylococcus aureus [1]) | MIC (Escherichia coli [2]) | MIC (Enterococcus faecalis) | MIC (Pseudomonas aeruginosa [3]) | ED50 (Staphylococcus aureus [4]) | MIC (Bacillus cereus) | MIC (Morganella morganii) | AUC (Mus musculus [5]) | MIC (Proteus vulgaris) | ED50 (Pseudomonas aeruginosa [6]) | MIC (Bacillus subtilis) | ED50 (Escherichia coli [7]) | MIC (Klebsiella pneumoniae) | MIC [8] | MIC (Enterobacter cloacae) | AUC (Mus musculus [9])
1 | CNC1(C)CN(c2c(F)cc3c(=O)c(C(=O)O)cn(C4CC4)c3c2F)C1 | 0.5 µg/mL (≈ 1.38 µM) | 0.12 µg/mL (≈ 0.33 µM) | 1 µg/mL (≈ 2.75 µM) | 2 µg/mL (≈ 5.5 µM) | 15 mg/kg | 0.5 µg/mL (≈ 1.38 µM) | 0.12 µg/mL (≈ 0.33 µM) | 15800 ng·h/mL | 1 µg/mL (≈ 2.75 µM) | 27.2 mg/kg | 0.12 µg/mL (≈ 0.33 µM) | 1.4 mg/kg | 0.12 µg/mL (≈ 0.33 µM) | 0.5 µg/mL (≈ 1.38 µM) | 0.12 µg/mL (≈ 0.33 µM) | 
2 | CCNC1CN(c2c(F)cc3c(=O)c(C(=O)O)cn(C4CC4)c3c2F)C1 | 0.25 µg/mL (≈ 0.688 µM) | 0.06 µg/mL (≈ 0.165 µM) | 1 µg/mL (≈ 2.75 µM) | 2 µg/mL (≈ 5.5 µM) | 16.6 mg/kg | 0.25 µg/mL (≈ 0.688 µM) | 0.06 µg/mL (≈ 0.165 µM) | 38200 ng·h/mL | 0.25 µg/mL (≈ 0.688 µM) | 89 mg/kg | 0.06 µg/mL (≈ 0.165 µM) | 1.1 mg/kg | 0.06 µg/mL (≈ 0.165 µM) | 0.25 µg/mL (≈ 0.688 µM) | 0.06 µg/mL (≈ 0.165 µM) | 
3 | CNC1CN(c2c(F)cc3c(=O)c(C(=O)O)cn(C4CC4)c3c2F)C1 | 0.25 µg/mL (≈ 0.716 µM) | 0.03 µg/mL (≈ 0.0859 µM) | 1 µg/mL (≈ 2.86 µM) | 0.5 µg/mL (≈ 1.43 µM) | 10.6 mg/kg | 0.25 µg/mL (≈ 0.716 µM) | 0.06 µg/mL (≈ 0.172 µM) | 32700 ng·h/mL | 0.5 µg/mL (≈ 1.43 µM) | 28.5 mg/kg | 0.06 µg/mL (≈ 0.172 µM) | 1.5 mg/kg | 0.03 µg/mL (≈ 0.0859 µM) | 0.12 µg/mL (≈ 0.344 µM) | 0.03 µg/mL (≈ 0.0859 µM) | 
4 | NC1CN(c2c(F)cc3c(=O)c(C(=O)O)cn(C4CC4)c3c2F)C1 | 0.12 µg/mL (≈ 0.358 µM) | 0.03 µg/mL (≈ 0.0895 µM) | 0.25 µg/mL (≈ 0.746 µM) | 0.5 µg/mL (≈ 1.49 µM) | 16.2 mg/kg | 0.12 µg/mL (≈ 0.358 µM) | 0.03 µg/mL (≈ 0.0895 µM) | 23000 ng·h/mL | 0.12 µg/mL (≈ 0.358 µM) | 141 mg/kg | 0.03 µg/mL (≈ 0.0895 µM) | 2.4 mg/kg | 0.03 µg/mL (≈ 0.0895 µM) | 0.12 µg/mL (≈ 0.358 µM) | 0.06 µg/mL (≈ 0.179 µM) | 
5 | CNC1CN(c2c(F)cc3c(=O)c(C(=O)O)cn(-c4ccc(F)cc4F)c3c2Cl)C1 | 0.015 µg/mL (≈ 0.0343 µM) | 0.015 µg/mL (≈ 0.0343 µM) | 0.12 µg/mL (≈ 0.274 µM) | 0.25 µg/mL (≈ 0.571 µM) | 1.3 mg/kg | 0.06 µg/mL (≈ 0.137 µM) | 0.12 µg/mL (≈ 0.274 µM) |  | 0.12 µg/mL (≈ 0.274 µM) | 30 mg/kg | 0.015 µg/mL (≈ 0.0343 µM) | 1.3 mg/kg | 0.12 µg/mL (≈ 0.274 µM) | 0.06 µg/mL (≈ 0.137 µM) | 0.12 µg/mL (≈ 0.274 µM) | 15300 ng·h/mL
6 | CCNCC1CN(c2c(F)cc3c(=O)c(C(=O)O)cn(C4CC4)c3c2F)C1 | 0.5 µg/mL (≈ 1.32 µM) | 0.25 µg/mL (≈ 0.662 µM) | 0.5 µg/mL (≈ 1.32 µM) | 4 µg/mL (≈ 10.6 µM) |  | 0.5 µg/mL (≈ 1.32 µM) | 0.25 µg/mL (≈ 0.662 µM) |  | 1 µg/mL (≈ 2.65 µM) |  | 0.06 µg/mL (≈ 0.159 µM) |  | 0.06 µg/mL (≈ 0.159 µM) | 0.25 µg/mL (≈ 0.662 µM) | 0.25 µg/mL (≈ 0.662 µM) | 14100 ng·h/mL
7 | NC1CN(c2cc3c(cc2F)c(=O)c(C(=O)O)cn3C2CC2)C1 | 0.25 µg/mL (≈ 0.788 µM) | 0.03 µg/mL (≈ 0.0945 µM) | 0.5 µg/mL (≈ 1.58 µM) | 0.25 µg/mL (≈ 0.788 µM) | 44 mg/kg | 0.12 µg/mL (≈ 0.378 µM) | 0.03 µg/mL (≈ 0.0945 µM) | 3000 ng·h/mL | 0.12 µg/mL (≈ 0.378 µM) | 82.2 mg/kg | 0.03 µg/mL (≈ 0.0945 µM) | 3.6 mg/kg | 0.03 µg/mL (≈ 0.0945 µM) | 0.12 µg/mL (≈ 0.378 µM) | 0.03 µg/mL (≈ 0.0945 µM) | 
8 | CCNCC1CN(c2cc3c(cc2F)c(=O)c(C(=O)O)cn3C2CC2)C1 | 0.5 µg/mL (≈ 1.39 µM) | 0.25 µg/mL (≈ 0.696 µM) | 4 µg/mL (≈ 11.1 µM) | 4 µg/mL (≈ 11.1 µM) |  | 0.5 µg/mL (≈ 1.39 µM) | 0.5 µg/mL (≈ 1.39 µM) | 0 ng·h/mL | 1 µg/mL (≈ 2.78 µM) |  | 0.06 µg/mL (≈ 0.167 µM) |  | 0.06 µg/mL (≈ 0.167 µM) | 1 µg/mL (≈ 2.78 µM) | 0.12 µg/mL (≈ 0.334 µM) | 
9 | NCC1CN(c2cc3c(cc2F)c(=O)c(C(=O)O)cn3C2CC2)C1 | 0.5 µg/mL (≈ 1.51 µM) | 0.12 µg/mL (≈ 0.362 µM) | 0.5 µg/mL (≈ 1.51 µM) | 1 µg/mL (≈ 3.02 µM) |  | 0.25 µg/mL (≈ 0.754 µM) | 0.12 µg/mL (≈ 0.362 µM) | 0 ng·h/mL | 1 µg/mL (≈ 3.02 µM) |  | 0.12 µg/mL (≈ 0.362 µM) |  | 0.12 µg/mL (≈ 0.362 µM) | 0.25 µg/mL (≈ 0.754 µM) | 0.25 µg/mL (≈ 0.754 µM) | 
10 | CC1(N)CN(c2c(F)cc3c(=O)c(C(=O)O)cn(C4CC4)c3c2F)C1 | 0.12 µg/mL (≈ 0.344 µM) | 0.06 µg/mL (≈ 0.172 µM) | 0.5 µg/mL (≈ 1.43 µM) | 0.5 µg/mL (≈ 1.43 µM) | 13 mg/kg | 0.12 µg/mL (≈ 0.344 µM) | 0.12 µg/mL (≈ 0.344 µM) | 20000 ng·h/mL | 0.25 µg/mL (≈ 0.716 µM) | 65.7 mg/kg | 0.03 µg/mL (≈ 0.0859 µM) | 3.1 mg/kg | 0.03 µg/mL (≈ 0.0859 µM) | 0.12 µg/mL (≈ 0.344 µM) | 0.06 µg/mL (≈ 0.172 µM) | 
11 | O=C(O)c1cn(C2CC2)c2cc(N3CCNCC3)c(F)cc2c1=O [CIPROFLOXACIN] | 0.25 µg/mL (≈ 0.754 µM) |  | 0.5 µg/mL (≈ 1.51 µM) | 0.12 µg/mL (≈ 0.362 µM) | 45.1 mg/kg | 0.25 µg/mL (≈ 0.754 µM) | 0.06 µg/mL (≈ 0.181 µM) |  | 0.06 µg/mL (≈ 0.181 µM) | 70.3 mg/kg | 0.06 µg/mL (≈ 0.181 µM) | 3 mg/kg | 0.03 µg/mL (≈ 0.0905 µM) | 0.5 µg/mL (≈ 1.51 µM) |  | 2300 ng·h/mL
